In ChEMBL document CHEMBL4118192, “BET bromodomain ligands: Probing the WPF shelf to improve BRD4 bromodomain affinity and metabolic stability” (Bioorg Med Chem, 2018):

Key:
Type in all cases: functional
SN12C = experiment: Growth inhibition of human SN12C cells after 48 hrs by sulforhodamine B assay
In short: (§1)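 NCI-60 panel follow-up: five concentrations from 10 nM to 100 μM, 48 h exposure. Growth read by sulforhodamine B protein staining. GI50 derived from the concentration-response, with the concentration for total growth inhibition (TGI) also recorded when below 100 μM.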

NCI-H226 [1] = experiment: Growth inhibition of human NCI-H226 cells at 10 uM after 48 hrs by sulforhodamine B assay relative to control; details: NCI-H226, 48 h, read-out: GI
In short: (§2)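 NCI-60 human cancer cell line screen, single-dose pass: cells exposed to 10 μM for 48 h. Cellular protein content read out by sulforhodamine B staining, and growth inhibition expressed relative to untreated control.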

SK-OV-3 = experiment: Growth inhibition of human SKOV3 cells after 48 hrs by sulforhodamine B assay; details: SK-OV-3, 48 h; in short: as §1
IGROV-1 = experiment: Growth inhibition of human IGROV1 cells after 48 hrs by sulforhodamine B assay; details: IGROV-1, 48 h
In short: (§3)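 NCI-60 panel screen. Cells were exposed for 48 h at five concentrations between 10 nM and 100 μM. Cellular protein was read by sulforhodamine B staining, and GI50 and total growth inhibition (TGI) concentrations were derived.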

HCC 2998 = experiment: Growth inhibition of human HCC2998 cells at 10 uM after 48 hrs by sulforhodamine B assay relative to control; details: HCC 2998, 48 h, read-out: GI
In short: (§4)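 NCI-60 single-dose screen at 10 μM for 48 h. Percent growth inhibition was measured by sulforhodamine B staining of cellular protein.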

LOX IMVI = experiment: Growth inhibition of human LOXIMVI cells after 48 hrs by sulforhodamine B assay; in short: as §3
SF-268 [2] = experiment: Growth inhibition of human SF268 cells after 48 hrs by sulforhodamine B assay; details: SF-268, 48 h; in short: as §1
HOP-62 [3] = experiment: Growth inhibition of human HOP62 cells at 10 uM after 48 hrs by sulforhodamine B assay relative to control; details: HOP-62, 48 h, read-out: GI; in short: as §4
786-0 = experiment: Growth inhibition of human 786-0 cells at 10 uM after 48 hrs by sulforhodamine B assay relative to control; details: 786-0, 48 h, read-out: GI; in short: as §4
SW-620 = experiment: Growth inhibition of human SW620 cells after 48 hrs by sulforhodamine B assay; details: SW-620, 48 h
In short: (§5)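 NCI-60 panel cells treated at five concentrations from 10 nM to 100 μM for 48 h. Read-out by sulforhodamine B protein stain. GI50 and total growth inhibition (TGI, if below 100 μM) taken from the concentration-response data.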

SNB-75 = experiment: Growth inhibition of human SNB75 cells after 48 hrs by sulforhodamine B assay; details: SNB-75, 48 h; in short: as §1
NCI-H322M = experiment: Growth inhibition of human NCI-H322M cells at 10 uM after 48 hrs by sulforhodamine B assay relative to control; details: read-out: GI; in short: as §2
A498 [4] = experiment: Growth inhibition of human A498 cells after 48 hrs by SRB assay; details: A498, 48 h
In short: (§6)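 In-house assay. Cells were seeded into 96-well plates at a density for exponential growth and treated with a concentration range for 48 h. They were then fixed in 10% (w/v) TCA and stained with sulforhodamine B. The 50% growth-inhibitory concentration relative to control cells was calculated as the mean of three repeats ± standard deviation.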

NCI-H226 [5] = experiment: Growth inhibition of human NCI-H226 cells after 48 hrs by sulforhodamine B assay; details: NCI-H226, 48 h; in short: as §1
SNB-19 = experiment: Growth inhibition of human SNB19 cells after 48 hrs by sulforhodamine B assay; details: SNB-19, 48 h; in short: as §1
A498 [6] = experiment: Growth inhibition of human A498 cells at 10 uM after 48 hrs by sulforhodamine B assay relative to control; details: A498, 48 h, read-out: GI; in short: as §4
HT-29 = experiment: Growth inhibition of human HT-29 cells after 48 hrs by SRB assay; details: HT-29, 48 h; in short: as §6
SR = experiment: Growth inhibition of human SR cells after 48 hrs by sulforhodamine B assay; in short: as §5
K562 = experiment: Growth inhibition of human K562 cells after 48 hrs by sulforhodamine B assay; details: K562, 48 h; in short: as §3
DU-145 = experiment: Growth inhibition of human DU145 cells after 48 hrs by sulforhodamine B assay; details: DU-145, 48 h; in short: as §3
SF-268 [7] = experiment: Growth inhibition of human SF268 cells at 10 uM after 48 hrs by sulforhodamine B assay relative to control; details: SF-268, 48 h, read-out: GI; in short: as §2
OVCAR-8 = experiment: Growth inhibition of human OVCAR8 cells at 10 uM after 48 hrs by sulforhodamine B assay relative to control; details: OVCAR-8, 48 h, read-out: GI; in short: as §2
HOP-62 [8] = experiment: Growth inhibition of human HOP62 cells after 48 hrs by sulforhodamine B assay; details: HOP-62, 48 h; in short: as §3
NCI-H522 [9] = experiment: Growth inhibition of human NCI-H522 cells at 10 uM after 48 hrs by sulforhodamine B assay relative to control; details: NCI-H522, 48 h, read-out: GI; in short: as §2
MDA-MB-468 = experiment: Growth inhibition of human MDA-MB-468 cells at 10 uM after 48 hrs by sulforhodamine B assay relative to control; details: MDA-MB-468, 48 h, read-out: GI; in short: as §2
TK-10 = experiment: Growth inhibition of human TK10 cells after 48 hrs by sulforhodamine B assay; details: TK-10, 48 h; in short: as §5
KM12 = experiment: Growth inhibition of human KM12 cells after 48 hrs by sulforhodamine B assay; details: KM12, 48 h; in short: as §3
ACHN = experiment: Growth inhibition of human ACHN cells at 10 uM after 48 hrs by sulforhodamine B assay relative to control; details: read-out: GI; in short: as §4
A549 = experiment: Growth inhibition of human A549/ATCC cells at 10 uM after 48 hrs by sulforhodamine B assay relative to control; details: A549, 48 h, read-out: GI; in short: as §4
RPMI-8226 = experiment: Growth inhibition of human RPMI8226 cells at 10 uM after 48 hrs by sulforhodamine B assay relative to control; details: RPMI-8226, 48 h, read-out: GI; in short: as §2
UACC-257 [10] = experiment: Growth inhibition of human UACC257 cells after 48 hrs by sulforhodamine B assay; details: UACC-257, 48 h; in short: as §5
NCI-H522 [11] = experiment: Growth inhibition of human NCI-H522 cells after 48 hrs by sulforhodamine B assay; details: NCI-H522, 48 h; in short: as §1
HOP-92 = experiment: Growth inhibition of human HOP92 cells at 10 uM after 48 hrs by sulforhodamine B assay relative to control; details: HOP-92, 48 h, read-out: GI; in short: as §4
UACC-257 [12] = experiment: Growth inhibition of human UACC257 cells at 10 uM after 48 hrs by sulforhodamine B assay relative to control; details: UACC-257, 48 h, read-out: GI
In short: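 NCI-60 human cancer cell line screen, single dose of 10 μM for 48 h. Cellular protein content read by sulforhodamine B staining; growth inhibition expressed relative to untreated control.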

SK-MEL-2 = experiment: Growth inhibition of human SK-MEL-2 cells after 48 hrs by sulforhodamine B assay; details: SK-MEL-2, 48 h; in short: as §1

Row | SMILES | GI50 (SN12C) [µM] | inhibition of growth at 10 µM (NCI-H226 [1]) [%] | GI50 (SK-OV-3) [µM] | GI50 (IGROV-1) [µM] | inhibition of growth at 10 µM (HCC 2998) [%] | GI50 (LOX IMVI) [µM] | TGI (LOX IMVI) [µM] | GI50 (SF-268 [2]) [µM] | inhibition of growth at 10 µM (HOP-62 [3]) [%] | inhibition of growth at 10 µM (786-0) [%] | GI50 (SW-620) [µM] | GI50 (SNB-75) [µM] | inhibition of growth at 10 µM (NCI-H322M) [%] | GI50 (A498 [4]) [µM] | TGI (A498 [4]) [µM] | GI50 (NCI-H226 [5]) [µM] | GI50 (SNB-19) [µM] | inhibition of growth at 10 µM (A498 [6]) [%] | GI50 (HT-29) [µM] | GI50 (SR) [µM] | further results
1 | COc1ccccc1S(=O)(=O)Nc1ccc2c(c1)CN(C)C(=O)N2 | 6.8 | 37 | 4.9 | 6.3 | 35.6 | 3.5 | 21.4 | 28.8 | 55.7 | 27.3 | 12 | 0.4 | 57.1 | 1.8 | 6 | 14.1 | 4.8 | 103 | 3 | 3.7 | GI50 (K562): 4.6 µM; GI50 (DU-145): 28.8 µM; inhibition of growth at 10 µM (SF-268 [7]): 27.1%; inhibition of growth at 10 µM (OVCAR-8): 43.8%; GI50 (HOP-62 [8]): 2.5 µM; inhibition of growth at 10 µM (NCI-H522 [9]): 73.9%; inhibition of growth at 10 µM (MDA-MB-468): 78.9%; GI50 (TK-10): 1.6 µM; TGI (TK-10): 58.9 µM; GI50 (KM12): 10.7 µM; inhibition of growth at 10 µM (ACHN): 65.3%; inhibition of growth at 10 µM (A549): 49.5%; inhibition of growth at 10 µM (RPMI-8226): 95.7%; GI50 (UACC-257 [10]): 3.6 µM; GI50 (NCI-H522 [11]): 8.7 µM; inhibition of growth at 10 µM (HOP-92): 97.6%; inhibition of growth at 10 µM (UACC-257 [12]): 66.2%; GI50 (SK-MEL-2): 29.5 µM
2 | Cc1noc(C)c1-c1cc(O)cc(C(O)c2ccccc2)c1 (stereo not given) | 3.99 | 34.5 | 7.01 | 23.2 | 37.8 | 3.6 | 80.5 | 39.3 | 52.8 | 45.2 | 24.5 | 0.423 | 52.4 | 1.58 to 2.6 | 20.3 | 21.3 | 5.69 | 103 | 4.54 to 5.79 | 1.01 | GI50 (K562): 8.69 µM; GI50 (DU-145): 6.95 µM; inhibition of growth at 10 µM (SF-268 [7]): 28.5%; inhibition of growth at 10 µM (OVCAR-8): 61.4%; GI50 (HOP-62 [8]): 4.89 µM; inhibition of growth at 10 µM (NCI-H522 [9]): 77.9%; inhibition of growth at 10 µM (MDA-MB-468): 75.1%; GI50 (TK-10): 1.08 µM; GI50 (KM12): 8.2 µM; inhibition of growth at 10 µM (ACHN): 39.4%; inhibition of growth at 10 µM (A549): 44.6%; inhibition of growth at 10 µM (RPMI-8226): 85.1%; GI50 (UACC-257 [10]): 4.66 µM; GI50 (NCI-H522 [11]): 27 µM; inhibition of growth at 10 µM (HOP-92): 74.4%; inhibition of growth at 10 µM (UACC-257 [12]): 59.6%; GI50 (SK-MEL-2): 23.5 µM
